Source: ChEMBL document CHEMBL3352313 (J Med Chem, 2014)

Key:
Homo sapiens = species: Homo sapiens; assay: Selectivity index, ratio of EC50 for human muscarinic acetylcholine receptor subtype 3 to EC50 for human muscarinic acetylcholine receptor subtype 5
[1] = target: Muscarinic acetylcholine receptor M3 (Homo sapiens, UniProt P20309); assay: Activity at human muscarinic acetylcholine receptor subtype 3 expressed in CHO cells by calcium mobilization assay; format: functional, cell-based
How it was run: (§1)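 Muscarinic subtype selectivity by fluorescence calcium mobilization in highly expressing CHO lines with similar receptor levels; Gi/o-coupled M2 and M4 cells co-transfected with chimeric Gqi5 to couple to Ca2+ mobilization. Read-outs are PAM EC50 and ACh max response. Mean ± SEM of at least three independent determinations.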

[2] = target: T1, Muscarinic acetylcholine receptor M1 (Homo sapiens) (UniProt P11229); assay: Activity at human muscarinic acetylcholine receptor subtype 1 expressed in CHO cells by calcium mobilization assay relative to acetylcholine; format: functional, cell-based; how it was run: as §1
T1 sequence (whole entry): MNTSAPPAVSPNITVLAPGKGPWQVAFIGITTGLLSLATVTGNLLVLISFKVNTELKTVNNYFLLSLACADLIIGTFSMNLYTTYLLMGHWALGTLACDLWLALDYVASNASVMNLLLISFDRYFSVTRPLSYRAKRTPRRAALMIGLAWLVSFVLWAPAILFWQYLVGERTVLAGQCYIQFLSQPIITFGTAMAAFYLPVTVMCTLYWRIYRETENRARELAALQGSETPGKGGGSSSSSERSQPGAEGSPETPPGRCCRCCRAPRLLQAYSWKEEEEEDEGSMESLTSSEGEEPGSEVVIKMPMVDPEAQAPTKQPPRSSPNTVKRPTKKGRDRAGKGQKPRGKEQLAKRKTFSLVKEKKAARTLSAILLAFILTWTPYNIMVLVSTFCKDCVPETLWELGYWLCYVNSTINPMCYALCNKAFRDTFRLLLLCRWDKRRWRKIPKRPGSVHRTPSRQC

[3] = target: T2, Muscarinic acetylcholine receptor M1 (Homo sapiens, UniProt P11229); assay: Activity at human muscarinic acetylcholine receptor subtype 1 expressed in CHO cells by calcium mobilization assay; format: functional, cell-based; how it was run: as §1
T2 sequence (P11229 whole entry): T1 sequence (whole entry)

Rattus norvegicus = assay: Brain to plasma partition coefficient, Kp of the compound in Sprague-Dawley rat 1 mg/kg, iv administered as single dose after 15 mins by LC/MS/MS utilizing electrospray ionization method; format: ADME, organism-based; set-up: dose 1 mg/kg, route intravenous; conditions: 0.25 h
How it was run: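 Male Sprague–Dawley rats (n = 3) dosed 1 mg/kg intravenously. Brain and plasma levels at 15 min after administration give Kp. Kp,uu is the unbound brain-plasma partition coefficient.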

Chain of Muscarinic acetylcholine receptor M3 (P20309 whole entry): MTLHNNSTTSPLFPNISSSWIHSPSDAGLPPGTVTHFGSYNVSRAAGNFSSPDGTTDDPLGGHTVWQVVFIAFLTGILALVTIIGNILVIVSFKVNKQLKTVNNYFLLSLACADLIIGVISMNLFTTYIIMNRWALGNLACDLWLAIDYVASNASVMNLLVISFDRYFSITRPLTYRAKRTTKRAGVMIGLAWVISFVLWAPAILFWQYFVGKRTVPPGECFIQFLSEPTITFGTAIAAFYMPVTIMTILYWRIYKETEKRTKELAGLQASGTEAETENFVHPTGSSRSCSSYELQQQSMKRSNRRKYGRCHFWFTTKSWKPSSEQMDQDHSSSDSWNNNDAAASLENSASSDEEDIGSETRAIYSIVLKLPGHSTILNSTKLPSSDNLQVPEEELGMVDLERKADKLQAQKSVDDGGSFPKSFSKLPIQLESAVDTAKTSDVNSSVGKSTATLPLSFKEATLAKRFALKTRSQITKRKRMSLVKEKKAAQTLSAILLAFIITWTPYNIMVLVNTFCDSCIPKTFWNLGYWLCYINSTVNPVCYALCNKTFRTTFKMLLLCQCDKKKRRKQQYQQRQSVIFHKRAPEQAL

CCN(Cc1ccccc1C(F)(F)F)C(=O)C1CCN(S(=O)(=O)c2ccc3[nH]ncc3c2)CC1
Ratio EC50 (Homo sapiens): > 10
EC50 [1]: 2.1 µM
%max [2]: 52%
EC50 [3]: 5.4 µM
Kp (Rattus norvegicus): 0.36
